Data as given in paper PMC3149718 (Molecular and cellular biochemistry, 2011).
Changes are numbered by the printed parent chain.

Key:
[1] = biological target: T1, Cy3-labeled CPTI WT 89-residue peptide (Rattus norvegicus, UniProt P32198); assay: FRET between Cy3-labeled CPTI peptide and Cy5-labeled LCFA-CoA binding proteins; settings: Cy5-labeled acceptor protein; for Sensitized Emission R (intermolecular distance): donor Cy3-CPTI WT
T1 sequence (P32198 381-469): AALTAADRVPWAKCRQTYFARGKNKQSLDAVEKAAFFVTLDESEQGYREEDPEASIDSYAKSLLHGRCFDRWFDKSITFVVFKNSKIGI

[2] = biological target: T2, Cy3-labeled W452A 89-residue CPTI peptide (Rattus norvegicus, UniProt P32198, W452A); assay: as above; settings: donor Cy3-W452A, Cy5-labeled acceptor protein
T2 sequence (P32198 381-469 W452A): T1 sequence (P32198 381-469) with W72A

[3] = biological target: T3, W452A mutant CPTI in mitochondria from yeast (Rattus norvegicus, UniProt P32198, W452A); assay: CPTI activity assay; assay type: biochemical
T3 sequence (P32198 1-773 W452A): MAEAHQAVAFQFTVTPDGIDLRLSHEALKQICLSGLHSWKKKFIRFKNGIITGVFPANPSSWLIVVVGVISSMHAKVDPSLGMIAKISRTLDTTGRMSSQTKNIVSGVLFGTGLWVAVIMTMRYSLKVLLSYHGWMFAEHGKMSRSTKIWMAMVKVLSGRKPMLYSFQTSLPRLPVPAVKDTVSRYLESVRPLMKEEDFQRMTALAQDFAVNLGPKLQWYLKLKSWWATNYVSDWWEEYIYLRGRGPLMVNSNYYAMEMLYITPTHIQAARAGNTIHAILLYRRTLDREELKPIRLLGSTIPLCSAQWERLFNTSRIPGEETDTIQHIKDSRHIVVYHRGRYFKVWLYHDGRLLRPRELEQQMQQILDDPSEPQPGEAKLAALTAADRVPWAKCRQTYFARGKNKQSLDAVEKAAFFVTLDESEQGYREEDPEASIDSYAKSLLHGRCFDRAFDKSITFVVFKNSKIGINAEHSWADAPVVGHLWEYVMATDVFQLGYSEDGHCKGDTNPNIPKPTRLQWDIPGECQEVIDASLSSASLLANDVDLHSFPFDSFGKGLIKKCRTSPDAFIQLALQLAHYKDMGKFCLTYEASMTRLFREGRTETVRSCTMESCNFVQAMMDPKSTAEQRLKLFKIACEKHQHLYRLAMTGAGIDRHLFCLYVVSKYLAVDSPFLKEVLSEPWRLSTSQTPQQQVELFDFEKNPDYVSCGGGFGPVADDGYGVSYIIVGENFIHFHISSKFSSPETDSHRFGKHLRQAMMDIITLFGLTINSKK
Method in brief: (§1)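 Mitochondria isolated from yeast strains expressing wild-type or mutant CPTI were assayed by forward exchange with L-[methyl-3H]carnitine at a fixed 1.0 mM carnitine, using 150 µg mitochondrial protein. […] Incubation was 5 min at 30°C and was stopped with 6% perchloric acid. Values are mean ± SE.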

[4] = biological target: T4, wild-type CPTI in mitochondria from yeast (Rattus norvegicus, UniProt P32198); assay: CPTI activity assay; assay type: biochemical
T4 sequence (P32198 1-773): T3 sequence (P32198 1-773 W452A) with A452W
Method in brief: as §1

[5] = biological target: T5, W391A mutant CPTI in mitochondria from yeast (Rattus norvegicus, UniProt P32198, W391A); assay: CPTI activity assay; assay type: biochemical
T5 sequence (P32198 1-773 W391A): T3 sequence (P32198 1-773 W452A) with W391A, A452W
Method in brief: as §1

[6] = biological target: T6, Cy3-labeled W391A 89-residue CPTI peptide (Rattus norvegicus, UniProt P32198, W391A); assay: FRET between Cy3-labeled CPTI peptide and Cy5-labeled LCFA-CoA binding proteins; settings: donor Cy3-W391A, Cy5-labeled acceptor protein
T6 sequence (P32198 381-469 W391A): T1 sequence (P32198 381-469) with W11A

[7] = donor protein 15uM, palmitoyl-CoA to protein molar ratio 7.41
[8] = donor protein 30uM, palmitoyl-CoA to protein molar ratio 3.70
[9] = donor protein 60uM, palmitoyl-CoA to protein molar ratio 1.85

## CytoC: Cytochrome C purchased from Sigma Aldrich, used as control protein [reference compound]
[1]; donor Cy3-CPTI WT 30 nM, PBS 24°C
  Sensitized Emission Kd: no FRET or binding was observed

B1: ACBP: Mouse recombinant acyl CoA binding protein (protein)
chain: MSQAEFDKAAEEVKRLKTQPTDEEMLFIYSHFKQATVGDVNTDRPGLLDLKGKAKWDSWNKLKGTSKESAMKTYVEKVDELKKKYGI
modifications: Cy5 dye, approximately 1 dye per protein molecule (in the FRET assay only; unlabelled in circular dichroism)
[2]
  Sensitized Emission R (intermolecular distance): 65.8 ± 0.2 Å
[3]; [7]
  CPTI activity, W452A: 0.7 ± 0.2 nmol/min/mg
[3]; [8]
  CPTI activity, W452A: 0.8 ± 0.2 nmol/min/mg
[3]; [9]
  CPTI activity, W452A: 1.3 ± 0.1 nmol/min/mg
[4]; [7]
  CPTI activity, WT: 31.8 ± 2.1 nmol/min/mg
[4]; [8]
  CPTI activity, WT: 27.6 ± 2.4 nmol/min/mg
[4]; [9]
  CPTI activity, WT: 13.2 ± 0.1 nmol/min/mg
[1]
  Sensitized Emission R (intermolecular distance): 56 ± 1 Å
[5]; [7]
  CPTI activity, W391A: 3.3 ± 0.1 nmol/min/mg
[5]; [8]
  CPTI activity, W391A: 4.5 ± 0.9 nmol/min/mg
[5]; [9]
  CPTI activity, W391A: 5.7 ± 0.1 nmol/min/mg
[6]
  Sensitized Emission R (intermolecular distance): 65 ± 1 Å

B2: SCP-2: Human recombinant sterol carrier protein-2 (protein, UniProt P22307 1-547, looked up)
Sterol carrier protein 2: MSSSPWEPATLRRVFVVGVGMTKFVKPGAENSRDYPDLAEEAGKKALADAQIPYSAVDQACVGYVFGDSTCGQRAIYHSLGMTGIPIINVNNNCATGSTALFMARQLIQGGVAECVLALGFEKMSKGSLGIKFSDRTIPTDKHVDLLINKYGLSAHPVAPQMFGYAGKEHMEKYGTKIEHFAKIGWKNHKHSVNNPYSQFQDEYSLDEVMASKEVFDFLTILQCCPTSDGAAAAILASEAFVQKYGLQSKAVEILAQEMMTDLPSSFEEKSIIKMVGFDMSKEAARKCYEKSGLTPNDIDVIELHDCFSTNELLTYEALGLCPEGQGATLVDRGDNTYGGKWVINPSGGLISKGHPLGATGLAQCAELCWQLRGEAGKRQVPGAKVALQHNLGIGGAVVVTLYKMGFPEAASSFRTHQIEAVPTSSASDGFKANLVFKEIEKKLEEEGEQFVKKIGGIFAFKVKDGPGGKEATWVVDVKNGKGSVLPNSDKKADCTITMADSDFLALMTGKMNPQSAFFQGKLKITGNMGLAMKLQNLQLQPGNAKL
modifications: Cy5 label
[3]; [7]
  CPTI activity, W452A: 0.8 ± 0.2 nmol/min/mg
[3]; [8]
  CPTI activity, W452A: 1.2 ± 0.2 nmol/min/mg
[3]; [9]
  CPTI activity, W452A: 0.9 ± 0.2 nmol/min/mg
[4]; [7]
  CPTI activity, WT: 31.7 ± 1.1 nmol/min/mg
[4]; [8]
  CPTI activity, WT: 26.1 ± 1.1 nmol/min/mg
[4]; [9]
  CPTI activity, WT: 16.5 ± 0.1 nmol/min/mg
[5]; [7]
  CPTI activity, W391A: 4.7 ± 0.1 nmol/min/mg
[5]; [8]
  CPTI activity, W391A: 5.7 ± 0.2 nmol/min/mg
[5]; [9]
  CPTI activity, W391A: 4.5 ± 0.1 nmol/min/mg

B3: L-FABP: Mouse recombinant liver fatty acid binding protein, delipidated (protein)
chain: MNFSGKYQLQSQENFEPFMKAIGLPEDLIQKGKDIKGVSEIVHEGKKIKLTITYGPKVVRNEFTLGEECELETMTGEKVKAVVKLEGDNKMVTTFKGIKSVTELNGDTITNTMTLGDIVYKRVSKRI
modifications: Cy5 dye, approximately 1 dye per protein molecule (in the FRET assay only; unlabelled in circular dichroism)
[2]
  Sensitized Emission R (intermolecular distance): 82 ± 1 Å
[3]; [7]
  CPTI activity, W452A: 0.9 ± 0.2 nmol/min/mg
[3]; [8]
  CPTI activity, W452A: 1.1 ± 0.1 nmol/min/mg
[3]; [9]
  CPTI activity, W452A: 1.6 ± 0.1 nmol/min/mg
[4]; [7]
  CPTI activity, WT: 39.3 ± 2.5 nmol/min/mg
[4]; [8]
  CPTI activity, WT: 37.6 ± 0.1 nmol/min/mg
[4]; [9]
  CPTI activity, WT: 34.0 ± 0.1 nmol/min/mg
[1]
  Sensitized Emission R (intermolecular distance): 56 ± 3 Å
[5]; [7]
  CPTI activity, W391A: 4.2 ± 0.1 nmol/min/mg
[5]; [8]
  CPTI activity, W391A: 5.9 ± 0.1 nmol/min/mg
[5]; [9]
  CPTI activity, W391A: 7.4 ± 0.1 nmol/min/mg
[6]
  Sensitized Emission R (intermolecular distance): 50 ± 2 Å
